Compound activity: PubChem BioAssay, several laboratories
dFosB act-1: activators of mouse delta FosB homodimer; hit rate 0.99% among 340,000; purified delta FosB, TAMRA-CDK5 oligo fluorescence polarization; percent of positive-control signal above neutral wells; activation, % at 25 µM;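 active means mean activation above about 17%, with every replicate also reaching it, limit read from the data, passing the limit was not always enough; inconclusive means only one of the two conditions met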
HTR2A ag: agonists of mouse serotonin 5-HT2A receptor (HTR2A); P35363; CHO-K1 mHTR2A beta-arrestin complementation, luminescence; percent of 30 µM serotonin response; activation, % at 7.6 µM; hit rate 0.66% among 360,000;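 active means activation above a run cutoff, the mean activation of all tested compounds plus 3 SD, cut at about 14% in these data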
Target sequence (P35363 whole entry, looked up): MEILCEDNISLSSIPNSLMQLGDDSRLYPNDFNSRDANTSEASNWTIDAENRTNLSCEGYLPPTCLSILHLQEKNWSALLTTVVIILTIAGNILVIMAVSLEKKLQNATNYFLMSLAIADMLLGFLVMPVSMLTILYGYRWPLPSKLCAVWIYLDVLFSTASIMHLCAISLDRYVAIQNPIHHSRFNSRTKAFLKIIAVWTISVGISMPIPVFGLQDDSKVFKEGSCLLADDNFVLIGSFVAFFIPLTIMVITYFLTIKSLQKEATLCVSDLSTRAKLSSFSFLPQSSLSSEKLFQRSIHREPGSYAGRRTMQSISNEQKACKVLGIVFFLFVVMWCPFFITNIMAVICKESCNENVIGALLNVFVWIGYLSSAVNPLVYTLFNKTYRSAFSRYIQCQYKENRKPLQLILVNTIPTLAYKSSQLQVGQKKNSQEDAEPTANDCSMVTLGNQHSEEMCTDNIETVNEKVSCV
IMP-1 inhibitor: blocks Pseudomonas aeruginosa IMP-1 metallo-beta-lactamase | AID 1556 | inhibition, % at 5.6 µM | purified IMP-1, nitrocefin hydrolysis, epi-absorbance fluorescence | hit rate 0.45% among 290,000;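 active means inhibition above the mean plus 3 SD of all compounds in the same screening run, cut at about 4.5% in these data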
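System: purified recombinant IMP-1 beta-lactamase. Medium: Zinc- and detergent-supplemented HEPES buffer, pH 7.1. Compound: one 5.6 µM dose […]. Schedule: 15 min preincubation plus 25 min reaction at 25 °C. Technique: Epi-absorbance fluorescence, 480 nm excitation, 530 nm emission.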
VIM-2 inhibitor: blocks Pseudomonas aeruginosa VIM-2 metallo-beta-lactamase; hit rate 0.89% among 290,000; inhibition, % at 5.6 µM; purified VIM-2, nitrocefin hydrolysis, epi-absorbance fluorescence;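 active means inhibition above the mean of all tested compounds plus 3 SD, cutoff set per screening run, cut at about 7.5% in these data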;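 further: red hydrolysis product quenches plate fluorescence so inhibitors raise well fluorescence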
dFosB act-2: delta FosB (mouse) homodimer activation | shares compounds with dFosB act-1 | purified delta FosB, TAMRA-CDK5 oligo fluorescence polarization; normalised: neutral wells 0, positive control 100 | 2,400 tested, under 10 active | AID 588690 | activation, % at 24.9 µM;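 active means highest replicate activation at or above 34% and every replicate reaching that threshold; inconclusive means meets only one of the two criteria; inactive means meets neither criterion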;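 further: higher polarization means more probe DNA bound by delta FosB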
Each line names hits and unclear results; the compound was inactive in the other large screens (follow-up assays come after a bar, where shown). A selection: hits, their analogues and other compounds. The true share with any hit is near 2.5%.

COc1ccc(/C=N\NC(=O)c2ccccc2)cc1COc1ccc(F)cc1	none
Cc1ccc([N+](=O)[O-])cc1-c1ccc(/C=C(\C#N)c2[nH]nc(N)c2C#N)o1	dFosB act-1 29 | dFosB act-2 inactive
Cc1ccc(C(=O)N/N=C\c2ccc(OC(=O)c3cccc(F)c3)cc2)cn1	dFosB act-1 31 | dFosB act-2 inactive
O=C(COC(=O)/C=C/c1ccc(Cl)cc1)Nc1ccc2[nH]c(=O)[nH]c2c1	dFosB act-1 22 (no result: IMP-1 inhibitor, VIM-2 inhibitor) | dFosB act-2 inactive
C[C@H](NS(=O)(=O)OCC(Cl)(Cl)Cl)C1CC1c1ccccc1 (stereo partly drawn)	none
NC(=O)c1ccccc1N/C=C/C(=O)c1ccc(F)cc1	none
Cc1ccc(SCC(=O)OCC(=O)N(CC(C)C)c2c(N)n(Cc3ccccc3)c(=O)[nH]c2=O)cc1C	dFosB act-1 33 (no result: IMP-1 inhibitor, VIM-2 inhibitor) | dFosB act-2 inactive
COc1cc2nc(SCc3ccc(Cl)cc3Cl)n(Cc3cccs3)c(=N)c2cc1OC	none
O=C(Nc1ccc(-c2nc3cccnc3s2)cc1)c1ccc(Br)o1	dFosB act-1 35 | dFosB act-2 inactive
Nc1cc(C(=O)N/N=C/c2cccc([N+](=O)[O-])c2)n[nH]c1=O	dFosB act-1 18 | dFosB act-2 inactive
CN(C1CCCCC1)S(=O)(=O)c1ccc(SCC(=O)C(C)(C)C)nc1	none (no result: IMP-1 inhibitor, VIM-2 inhibitor)
Cn1cccc1CC(=O)N/N=C\c1c2ccccc2cc2ccccc12	none
COc1ccc(C2C(C#N)=C(N)N(c3sc4c(c3C#N)CCCC4)C3=C2C(=O)CC(C)(C)C3)cc1OC (stereo not drawn)	none
CN(C)CCNC(=O)c1cccc2ccc(-c3ccc(-c4ccccc4)cc3)nc12	none (no result: IMP-1 inhibitor, VIM-2 inhibitor)
CCCC(=O)Nc1c2c(nc3ccccc13)N(c1ccccc1)CC2	none
COc1cc(OC)c(/C=C2\SC(=O)N(CC(=O)Nc3ccccc3F)C2=O)c(OC)c1	dFosB act-1 23.4 | dFosB act-2 inactive
CCCCN(CC)CCNC(=S)Nc1ccc2nc(N3CCN(C)CC3)cc(C)c2c1	dFosB act-1 21 | dFosB act-2 inactive
Cc1nc(NC(=O)C(C)(C)C)sc1C(=O)Cn1cc(CCCC#N)nn1	none (no result: dFosB act-1, IMP-1 inhibitor, VIM-2 inhibitor)
Cc1cc(C)n(CC(O)Cn2c3ccc(Cl)cc3c3cc(Cl)ccc32)c(=O)n1 (stereo not drawn)	dFosB act-1 25 | dFosB act-2 inactive
NC(=O)NC(=O)COC(=O)c1sc2ccccc2c1Cl	dFosB act-1 43 | dFosB act-2 inactive
CCCN(CC(=O)Nc1ccccc1C)C(=O)c1nn(CC)c(=O)c2ccccc12	none (no result: IMP-1 inhibitor, VIM-2 inhibitor)
O=C(Cn1c2ccccc2c(=O)c2ccccc21)Nc1ccccc1F	dFosB act-1 37 | dFosB act-2 inactive
COc1ccc(NC(=O)c2cc(CN3C(=O)c4ccccc4C3=O)ccc2OC)cn1	dFosB act-1 18 | dFosB act-2 inactive
COc1ccc(CCn2c(SCC(=O)Nc3cc(C)on3)nc3ccsc3c2=O)cc1OC	dFosB act-1 23 | dFosB act-2 inactive
C[C@@]12C(=O)N(CCO)CC(=O)N1[C@H](/C=C/c1ccccc1)[C@@H]1C(=O)N(c3ccccc3)C(=O)[C@@H]12	none
O=C(N/N=C/c1cccc(O)c1)c1ccc(COc2cccc3cccnc23)cc1	dFosB act-1 33 | dFosB act-2 inactive
COc1ccc(Cl)cc1N1C(=O)CC(Sc2ccccc2N)C1=O (stereo not drawn)	dFosB act-1 38 | dFosB act-2 inactive
COc1cc(-c2nn3c(-c4ccccn4)nnc3s2)cc(OC)c1OC	none (no result: dFosB act-1, HTR2A ag)
O=C(Nc1nc2ccc(SC(F)F)cc2s1)c1ccc(NS(=O)(=O)c2ccc(F)c(F)c2)cc1	dFosB act-1 38 | dFosB act-2 inactive
CCC(C)NC(=O)Cn1c(=O)n(CCCCCC(=O)Nc2ccccc2)c(=O)c2sccc21 (stereo not drawn)	dFosB act-1 18 | dFosB act-2 inactive
CCc1nc2cc(NC(=O)C3(C)CCCN(C(C)=O)C3)ccc2o1 (stereo not drawn)	none (no result: dFosB act-1, IMP-1 inhibitor, VIM-2 inhibitor)
Cc1cc(C)n2c(NC3CCCCC3)c(-c3ccccn3)nc2n1	none (no result: dFosB act-1, IMP-1 inhibitor, VIM-2 inhibitor)
Cc1ccc(C(=O)NCC(=O)OCC(=O)N(CC(C)C)c2c(N)n(Cc3ccccc3)c(=O)[nH]c2=O)cc1C	none (no result: IMP-1 inhibitor, VIM-2 inhibitor)
C=CCNC(=O)C1CC(=O)N(c2ccc(OCC(=O)Nc3ccc(Cl)c(C(F)(F)F)c3)cc2)C1 (stereo not drawn)	dFosB act-1 27.0 | dFosB act-2 inactive
O=C(Nc1nc(-c2ccccc2Cl)cs1)c1cccnc1	dFosB act-1 29 | dFosB act-2 inactive
Cc1ccc(C2=NOC3(CC(=O)N(c4ccc(C)cc4)C3=O)C2)cc1 (stereo not drawn)	dFosB act-1 29 | dFosB act-2 inactive
O=[N+]([O-])c1cc([N+](=O)[O-])c(Oc2c(F)cccc2F)cc1NN1CCCCC1	none
O=Cc1ccc(F)c([B-](F)(F)F)c1	none (no result: IMP-1 inhibitor, VIM-2 inhibitor)
Cc1nc(NC(=S)NC(=O)c2cncc(Br)c2)ccc1Br	dFosB act-1 20.7 | dFosB act-2 inactive
C[N+](C)(C)CC(=O)N/N=C/c1c2ccccc2cc2ccccc12	dFosB act-1 31 | dFosB act-2 inactive
CC1CC(C)CN(C(=S)SCc2nc(N)nc(Nc3ccccc3)n2)C1 (stereo not drawn)	dFosB act-1 38 | dFosB act-2 inactive
Cc1cccc(NC(=O)CCc2nc3sc4c(c3c(=O)[nH]2)CCCC4)c1	dFosB act-1 20 (no result: IMP-1 inhibitor, VIM-2 inhibitor) | dFosB act-2 inactive
O=C(c1cc2ccccc2o1)N1CCN(S(=O)(=O)c2ccc(F)c(F)c2F)CC1	dFosB act-1 33 (no result: IMP-1 inhibitor, VIM-2 inhibitor) | dFosB act-2 inactive
CC(C)C(C(=O)NCC1CCCO1)N(CC1CCCO1)C(=O)CNS(=O)(=O)c1ccccc1 (stereo not drawn)	none
CN(C)S(=O)(=O)c1ccc(C(=O)OCC(=O)c2ccc3c(c2)NC(=O)CO3)cc1	dFosB act-1 27 | dFosB act-2 inactive
O=C(Cn1nnc(-c2ccc(CN3CCOCC3)cc2)n1)Nc1nc(-c2ccccc2)cs1	dFosB act-1 25 | dFosB act-2 inactive
Nc1nc(NCc2ccco2)nc(Nc2ccccc2)c1[N+](=O)[O-]	none
COc1cccc(/C(C)=N/Nc2ccc(S(=O)(=O)N3CCCCC3)cn2)c1	none (no result: IMP-1 inhibitor, VIM-2 inhibitor)
Fc1ccccc1NC(=S)Nn1cnnc1	none
Cc1ccc(NC(=O)CSc2nc3nc(C)c(Br)cc3[nH]2)cc1F	dFosB act-1 57.2 | dFosB act-2 inactive
Cc1ccc(N2C(=O)SC(N(CC(=O)O)c3cccc(C)c3)C2=O)cc1 (stereo not drawn)	none
O=C(N/N=C/c1cccc2nccnc12)c1ccccc1O	dFosB act-1 23 | dFosB act-2 inactive
COC(=O)Cn1c(=NC(=O)c2nc3ccccc3s2)sc2cc(S(N)(=O)=O)ccc21	dFosB act-1 inconclusive
COc1ccc(CCn2c(S)nc3ccccc3c2=O)cc1	none
COc1cc(/C=C2\SC(=O)N(CC(=O)Nc3ccccc3F)C2=O)cc(Cl)c1O	none
Cc1c(Cl)cccc1NC(=O)CCNC(=O)N1CC(=O)Nc2ccccc21	dFosB act-1 23 | dFosB act-2 inactive
